RGS4 inh = human RGS4 inhibition. HEK293 M3R/RGS4 inducible, Fluo-4 calcium flux; stronger effect = higher value; triggered by carbachol at its EC20. B-score at 10 µM. 0.45% of 310,000 active. AID 463165;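 active means B-score, a plate-corrected calcium signal, over three deviations above library mean, with baseline fluorescence within five deviations of library mean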;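 further: RGS4 expression induced by doxycycline in cells with stable M3 receptor; B-score is computed from the integrated fluorescence ratio over baseline after carbachol; higher B-score means a larger calcium signal and so more RGS4 inhibition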
Target sequence (P49798 whole entry, looked up): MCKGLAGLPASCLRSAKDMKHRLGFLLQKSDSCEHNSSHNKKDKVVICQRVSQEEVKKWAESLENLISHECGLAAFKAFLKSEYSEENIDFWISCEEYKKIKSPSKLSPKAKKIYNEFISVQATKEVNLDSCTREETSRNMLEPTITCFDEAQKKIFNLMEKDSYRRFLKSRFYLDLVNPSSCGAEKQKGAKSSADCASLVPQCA
MrgX1 agonist = agonists of human MrgX1 receptor; MrgX1-HEK293 cells, Fluo-4 calcium fluorescence, agonist mode; stronger effect = higher value; AID 588627; 0.44% of 310,000 active; B-score at 10 µM; Q96LB2;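 active means calcium response B-score plate-corrected fluorescence ratio at least 3 library SD, with starting fluorescence B-score inside 5 SD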
Target sequence (Q96LB2 whole entry, looked up): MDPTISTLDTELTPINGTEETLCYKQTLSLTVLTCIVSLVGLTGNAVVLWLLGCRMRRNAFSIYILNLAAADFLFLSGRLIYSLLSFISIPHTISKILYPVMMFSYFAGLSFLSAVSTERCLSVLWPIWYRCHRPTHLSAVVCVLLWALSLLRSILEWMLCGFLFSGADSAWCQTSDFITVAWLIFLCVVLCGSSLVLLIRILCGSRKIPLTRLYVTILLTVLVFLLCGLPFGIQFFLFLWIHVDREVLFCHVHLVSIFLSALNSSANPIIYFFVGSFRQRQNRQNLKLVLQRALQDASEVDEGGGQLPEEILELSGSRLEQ
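System – MrgX1-expressing HEK293 cells · Incubation – cells plated overnight, dye loaded 0.5 h 37 °C, 0.5 h room temperature · Technique – kinetic Fluo-4 NW fluorescence of intracellular calcium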
MrgX1 PAM = human MrgX1 positive allosteric modulation, primary screen. 0.63% of 310,000 active. B-score at 10 µM. MrgX1-HEK293, Fluo-4 calcium flux, FDSS; stronger effect = higher value;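 active means plate-corrected calcium response at least 3 library SD above typical, normal starting fluorescence, not activating the receptor alone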;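 further: compound read alongside a low EC10 to EC30 dose of BAM8-22 agonist; peak minus trough fluorescence over baseline measured at the second addition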
RGS4 act = potentiators or activators of RGS4; HEK293 M3R/inducible RGS4, carbachol calcium flux Fluo4; stronger effect = lower value; B-score at 10 µM; 0.92% of 310,000 active; AID 463111;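 active means B-score of the integrated calcium signal more than 4 SD below the library mean, with starting fluorescence not abnormally high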;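 further: negative B-score means reduced calcium response which marks RGS4 activation or potentiation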
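Detection: kinetic calcium fluorescence imaging with Fluo4-AM dye, 2 µM / Material: HEK293 cells with stable M3R and inducible RGS4 / Schedule: recording 10 s baseline at 1 Hz, 100 s post-agonist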
MrgX1 antag = antagonists of human MrgX1 receptor. Q96LB2. MRGX1-HEK293 calcium flux, Fluo-4, BAM8-22 antagonism; stronger effect = lower value. B-score at 10 µM. 1.3% of 310,000 active. AID 588676;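 active means calcium-response B-score plate-corrected more than 3 library SD below zero, starting fluorescence within 5 deviations, no agonist response on first addition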;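 further: peak minus trough fluorescence over baseline after final BAM8-22 challenge near maximal dose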
MrgX1 antag conf = human MrgX1 receptor antagonism, re-confirmation screen; shares compounds with MrgX1 antag; MrgX1-HEK293, BAM8-22 calcium flux, Fluo-4; stronger effect = lower value; remaining BAM8-22 calcium response % of control (stronger effect = lower value), % at 10 µM; 19% of 2,300 active; AID 602420;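 active means remaining agonist calcium response no higher than 100% minus 3 SD of agonist-only control wells, with starting fluorescence near control levels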;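 further: agonist BAM8-22 given at a near maximal EC90 to ECmax level; peak minus minimum fluorescence divided by baseline after agonist addition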
HEK293 Ca flux = MrgX1 antagonist counter-screen hit in parental HEK293 cells; shares compounds with MrgX1 antag; Fluo-4 calcium fluorescence, FDSS; fluorescence ratio F(max-min)/F0 at 10 µM; 2% of 4,000 active; AID 624111;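 active means duplicate-averaged calcium fluorescence ratio at least three times the standard deviation of buffer wells, a nonspecific response in parental cells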
HEK293 Ca counter = MrgX1 allosteric activator counter-screen hit in parental HEK293 cells | parental HEK293 calcium flux, Fluo-4 fluorescence ratio; stronger effect = higher value | fluorescence ratio F(max-min)/F0 at 10 µM | 0.4% of 4,000 active | shares compounds with MrgX1 antag;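 active means calcium fluorescence ratio, averaged over duplicates, at least 3 SD of the buffer-well ratio, meaning a nonspecific response in receptor-free cells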;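 further: untransfected parental HEK293 lacking MrgX1 used as counterscreen for MrgX1 allosteric activators; fluorescence change taken during the second addition on a kinetic imager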
HEK293 Ca cntr2 = MrgX1 activator counter-screen hit in parental HEK293 cells. shares compounds with MrgX1 antag. AID 624115. Fluo-4 calcium fluorescence (FDSS); stronger effect = higher value. 8.7% of 4,000 active. fluorescence ratio F(max-min)/F0 at 10 µM;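 active means calcium fluorescence ratio at least three times the spread of buffer wells, meaning a non-specific response in parental cells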
Active calls of the source: *; i = inactive; / = no result shown; ! = a repeat was not active. Hits are enriched below; roughly 3.5% of the tested compounds scored in any of these assays.

SMILES | RGS4 inh | MrgX1 agonist | MrgX1 PAM | RGS4 act | MrgX1 antag | MrgX1 antag conf | HEK293 Ca flux | HEK293 Ca counter | HEK293 Ca cntr2
Cc1ccc(-c2cc(-c3ccccc3)cc(-c3ccccc3)[n+]2-c2ccccc2C(=O)O)cc1 | i | i | i | i | i | / | / | / | /
CN1CCc2nc(SCc3cccc(Br)c3)c(C#N)cc2C1 | i | i | i | i | -4.7* | i | i | i | i
COc1cccc(-n2c(/C=C/c3ccc(O)c(O)c3)nc3ccccc3c2=O)c1 | i | i | i | i | -5.7* | i | i | i | i
Cc1c(C(=O)C(=O)N2CCOCC2)c2ccccc2n1Cc1ccccc1 | i | i | i | i | i | / | / | / | /
Clc1ccc2[nH]c3c(c2c1)CCNC3 | i | i | i | i | -5.4* | i | i | i | i
Cc1cccn2c(=O)c3cc(C(=O)N4CCC5(CC4)OCCO5)n(C)c3nc12 | i | i | i | i | -4.7* | i | i | i | i
CCCCc1cc(=O)oc2cc(OCC(=O)N3C[C@H]4C[C@@H](C3)c3cccc(=O)n3C4)c(Cl)cc12 | i | i | i | i | i | / | / | / | /
O=C(c1cc2cc(Cl)ccc2[nH]1)N1CCC2(CC1)OCCO2 | i | i | i | i | i | / | / | / | /
FC(F)(F)c1cccc(-n2nnnc2C2(N3CCOCC3)CCCCC2)c1 | i | i | i | i | -5.1* | i | i | i | i
CC12CN3CCN(C1)CC(C)(C3)C2=NO | i | i | i | i | i | / | / | / | /
CCOc1cc2c(cc1OCC)-n1cccc1C(c1ccc(OC(F)F)cc1)NC2 (stereo unspecified) | i | i | i | i | -10* | 42%* | i | i | i
C#CCOCOCC#CCN(CC)CC | i | i | i | i | i | / | / | / | /
Nc1ccc([As](=O)(O)O)cc1 | i | i | i | i | -6* | i | i | i | i
Cc1nnc(SCc2nc3ccccc3c(=O)n2-c2ccccc2Cl)n1N | i | i | i | i | -8.2* | 82%* | i | i | i
Clc1ccccc1CN1CCN(c2ccccc2)CC1 | i | i | i | i | i | / | / | / | /
CCOc1ccc(N2C(=O)NC(=O)/C(=C\c3cc(OC)c(OC)cc3[N+](=O)[O-])C2=O)cc1 | i | i | i | i | i | / | / | / | /
CCOc1ccc(NC2=NCCCS2)cc1 | i | i | i | i | i | / | / | / | /
c1ccc(CNCCc2ccc3c(c2)OCO3)nc1 | i | i | i | i | i | / | / | / | /
NC(CC(=O)O)C1CCCCC1 (stereo unspecified) | i | i | i | i | -7* | i | i | i | i
COC(=O)C(O)(c1ccc(N(C)C(=O)c2ccc(Cl)c(Cl)c2)cc1)C(F)(F)F (stereo unspecified) | i | i | i | i | -7.8* | i | i | i | i
CC(C)CCn1c(=O)c(C(=O)NCc2ccc3c(c2)OCO3)c(O)c2ccccc21 | i | i | i | i | -7.7* | i | i | i | i
COc1ccccc1-n1c(-c2ccoc2)nc2ccccc2c1=O | i | i | i | i | -4.7* | i | i | i | i
c1cncc(C2CC(c3cccs3)n3ncnc3N2)c1 (stereo unspecified) | i | i | i | i | i | / | / | / | /
CSc1ccc(C(=O)C2CCCN(Cc3cc4ccccc4[nH]3)C2)cc1 (stereo unspecified) | i | i | i | -7.1* | -5.1* | 79%* | i | i | i
CCN1C[C@]2(CO)CC[C@H](OC)[C@@]34C5C[C@H]6[C@H](OC)C5[C@](O)(C[C@H]6OC)[C@@](O)(C(OC)C23)[C@@H]14 (stereo partly specified) | i | i | i | i | -4.6* | i | i | i | i
SMILES | RGS4 inh | MrgX1 agonist | MrgX1 PAM | RGS4 act | MrgX1 antag | MrgX1 antag conf | HEK293 Ca flux | HEK293 Ca counter | HEK293 Ca cntr2
O=C1NC(=O)C(CCc2ccccn2)(Cc2ccc3c(c2)OCO3)C(=O)N1CCc1ccccc1 (stereo unspecified) | i | i | i | i | -5.2* | i | i | i | i
O=C1NC(=O)C(=Cc2ccc(N3CCN(C(=O)c4ccccc4)CC3)c([N+](=O)[O-])c2)C(=O)N1 | i | i | i | i | i | / | / | / | /
CC(C)CC1C(C#N)=C(N)Oc2c1c(=O)oc1ccccc21 (stereo unspecified) | i | i | i | i | -6.3* | i | i | i | i
Cc1nn(Cc2ccccc2)c(C)c1C(=O)NCc1ccccc1 | i | i | i | i | i | / | / | / | /
O=C([O-])c1ccc(-[n+]2c(-c3ccccc3)cc(-c3ccccc3)cc2-c2ccccc2)cc1 | i | i | i | i | i | / | / | / | /
CCCOc1ccc(N2C(=O)CC(N3CC=C(c4ccccc4)CC3)C2=O)cc1 (stereo unspecified) | i | i | i | i | i | / | / | / | /
COc1ccc(CN2C(=O)NC(=O)/C(=C\c3ccco3)C2=O)cc1 | i | i | i | i | i | / | / | / | /
COc1cc(N2C(=O)CC(=O)NC2=O)cc(OC)c1OC | i | i | i | i | -5.1* | 82%* | i | i | i
CC(C)CNC(=O)c1c(N)n(Cc2ccc3c(c2)OCO3)c2nc3ccccc3nc12 | i | i | i | i | -6* | i | i | i | 54*

Screens: PubChem BioAssay, Johns Hopkins Ion Channel Center
